Sampled rows, rich in hits. Any-hit rate of the full collection: about 3.3%.
PglD DTNB: inhibitors of Campylobacter jejuni PglD acetyltransferase; purified PglD enzyme, DTNB colorimetric CoA detection; inhibition, % at 12.5 µM; 360,000 tested, 0.098% active; AID 602405; in the data active = inhibition above about 16%, passing the limit was not always enough; inconclusive = no clear call, values can overlap the other calls
DENV2 CPE: protects cells from dengue virus 2 cytopathic effect. DENV2-infected cells, cytopathic effect rescue, plate reader. 350,000 tested, 1.7% active. CPE inhibition, % at 9.99 µM; in the data active = CPE inhibition above about 20%, passing the limit was not always enough; inconclusive = no clear call, values can overlap the other calls; tested in BHK-21 cells
Xi reactivation: activators of X-chromosome reactivation in mouse fibroblasts | XiGFP mouse fibroblasts, % GFP-positive cells imaging, 3 d; cells co-treated with 5-aza-dC sensitizer; scaled so ellipticine positive control = 100% | activation, % at 7.58 µM | 360,000 tested, 0.055% active;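 active = mean normalized replicate activation at least 10% and every replicate at or above 10%; inconclusive = only one of the two criteria met; inactive = mean below 10% and not all replicates reach 10%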
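assay system = SV40-immortalized XiGFP fibroblast cells, line 68-5-11 | buffer or medium = DMEM plus 5-aza-dC sensitizer | doses = single-point pinned compound dosing | times = 3-day compound exposure, then 15 min fixation at room temperature | benchmarks = positive control ellipticine, 6 µM final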
E-sel inducer: E-selectin induction on HUVECs; P16581; HUVEC E-selectin immunofluorescence imaging; normalized: neutral wells 0, TNF-alpha wells 100; activation, % at 7.58 µM; 260,000 tested, 0.37% active;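 active = mean E-selectin-positive cell signal at least 10% of the positive control, reached in at least 60% of replicates, without over 20% cell loss; inconclusive = no rule given, readout overlaps actives, possibly toxicity-flagged; inactive = the rest, including those meeting only one limit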
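material = human umbilical vein endothelial cells (HUVEC), E-selectin induction | quantity = 3,000 cells/well | medium = EGM-2 growth medium on 0.1% gelatin-coated wells | technique = immunofluorescence imaging | read-out basis = % PE-positive cells | control set = TNF-alpha positive control, DMSO neutral control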
FGF22 binding: shifts melting point of recombinant human FGF22. activity (Tm shift, normalised), % at 9.99 µM. recombinant FGF22 thermal shift, SYPRO orange fluorescence; percent of sucrose octasulfate shift, DMSO zero. AID 651658. Q9HCT0. 340,000 tested, 1.5% active;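 active = mean Tm shift, scaled 0 neutral to 100 positive control, at about 1.3% or above, every replicate too, limit read from the data; inconclusive = no clear call, values can overlap the other calls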
Statin myotox sup: suppressors of simvastatin-induced myotoxicity in C2C12 myotubes | ATP luminescence, 48 h; scaled: DMSO 0, geranylgeraniol control 100 | rescue of ATP level, % at 7.49 µM | 330,000 tested, 0.78% active | AID 602340;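 active = mean ATP rescue above about 67%, or every replicate alone reaching that limit, limit read from the data, passing the limit was not always enough; inconclusive = no clear call, values can overlap the other calls; inactive = mean under the limit and some replicate under it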;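 also: myotubes were challenged with 10 µM simvastatin during compound exposure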
Numbers stand for hits; - = inactive; ? = inconclusive; . = no result given.

SMILES	PglD DTNB	DENV2 CPE	Xi reactivation	E-sel inducer	FGF22 binding	Statin myotox sup
COc1ccccc1S(=O)(=O)N[C@H]1CC[C@H](CC(=O)N2CCOCC2)O[C@@H]1CO	-	-	-	-	-	-
CCN(C[C@@H]1N[C@@H](CO)[C@@H]1c1ccccc1)C(=O)c1ccncc1	-	22	-	-	-	-
Cc1c(NC(=O)C2(c3ccccc3)CCCC2)c(=O)n(-c2ccccc2)n1C	-	.	.	.	.	-
O=C(C[C@H]1C[C@H]2c3cc(NC(=O)Nc4ccc(C(F)(F)F)cc4)ccc3O[C@H]2[C@H](CO)O1)NCc1cccnc1	-	-	-	-	-	-
Cc1nc2ccn(Cc3ccccc3)c(=O)c2cc1C(=O)N1CCN(c2ccccc2)CC1	-	26	-	.	-	-
COc1cccc(C#Cc2cnc3c(c2)C(=O)N([C@H](C)CO)C[C@H](C)[C@H](CN(C)C(C)=O)O3)c1	-	-	-	-	-	-
CC1CC(C)CN(CCCNC(=O)c2ccc3c(c2)NC(=O)C(N2CCCCC2)S3)C1 (stereo not given)	.	.	.	.	.	106.6
C[C@@H]1CCCCO[C@H](CN(C)C(=O)Nc2ccc(F)cc2)[C@H](C)CN([C@@H](C)CO)C(=O)c2cc(NC(=O)Nc3ccc(C(F)(F)F)cc3)ccc2O1	-	-	-	-	1.3	.
CN(C)c1ccc(/C=C2\CCC/C(=C\c3ccccc3)C2=O)cc1	-	-	-	.	-	.
C[C@H]1CN(C)C(=O)Cc2ccccc2O[C@H]1CN(C)S(C)(=O)=O	.	.	-	.	.	.
CN1CCN(C(=O)C[C@H]2C[C@H]3c4cc(NC(=O)C5CCOCC5)ccc4O[C@H]3[C@@H](CO)O2)CC1	-	-	-	-	.	-
C[C@@H]1CN([C@@H](C)CO)C(=O)c2cc(Br)cnc2O[C@H]1CN(C)CC1CCCC1	-	-	-	-	-	-
COc1cc(-c2nc(CN3CCN(c4ncccn4)CC3)c(C)o2)ccc1F	.	-	-	-	43	.
CCCN1C[C@H](C)[C@@H](OC)CN(C)C(=O)c2cc(NC(=O)c3cccc(OC)c3)ccc2OC[C@H]1C	.	.	-	-	.	-
CN1CCN(C(=O)C[C@@H]2CC[C@H]3[C@@H](COC[C@@H](O)CN3Cc3cccc(Cl)c3)O2)CC1	-	27	-	-	-	-
CO[C@@H]1CN(C)C(=O)c2ccc(NS(C)(=O)=O)cc2OC[C@H](C)N(CC2CC2)C[C@@H]1C	-	-	-	-	-	-
CNC[C@H]1Oc2c(NS(=O)(=O)c3ccc(Cl)cc3)cccc2C(=O)N([C@@H](C)CO)C[C@@H]1C	-	94	-	-	-	-
COc1ccc(C(=O)NN(C)c2nc(-c3ccccc3)nnc2C(F)(F)F)cc1	-	.	.	.	.	74
O=C(CSc1ncn[nH]1)NN(c1ccccc1)c1ccccc1	.	-	-	.	44	.
CCC(=O)Nc1ccc2c(c1)OC[C@H](C)N(C(=O)CN(C)C)C[C@H](C)[C@H](OC)CN(C)C2=O	-	-	-	-	-	-
CN(C)C(=O)C[C@@H]1C=C[C@H](NC(=O)NC2CCCCC2)[C@@H](CO)O1	-	-	-	-	-	-
C[C@H](CO)N1C[C@H](C)[C@H](CN(C)Cc2ccc(-c3ccccc3)cc2)Oc2c(NC(=O)c3nc4ccccc4s3)cccc2C1=O	-	41.4	-	-	-	.
O=C(CN1C(=O)NC2(CCCC2)C1=O)N1CCc2ccccc2C1	.	-	-	-	43	.
CCC(C(=O)c1ccc(O)cc1)c1ccccc1 (stereo not given)	-	.	.	.	.	-
CCOc1ccc2nc(NC(=O)CSc3ccc(Cl)cc3)sc2c1	.	.	.	-	.	.
CCC(=O)N1CC[C@H]2[C@H](CO)Nc3ccc(C#Cc4cccc(OC)c4)cc3[C@H]21	.	.	-	.	.	.
Cc1ccc(S(=O)(=O)NCC[C@@H]2CC[C@H](NC(=O)c3cnccn3)[C@H](CO)O2)cc1	-	-	-	-	-	-

Compound activity from PubChem.
